Format in all cases: functional
Assay [1] relates to Streptococcus agalactiae. Description: Antimicrobial activity against Streptococcus agalactiae ATCC 12386 assessed as reduction in microbial growth measured after 20 hrs by CLSI based broth microdilution method. (In broth dilution the organism is exposed to a series of concentrations in liquid medium.)
Assay [2] deals with Streptococcus pneumoniae. As to the kind of experiment: Antimicrobial activity against Streptococcus pneumoniae clinical isolate CUHK-X01 assessed as reduction in microbial growth measured after 20 hrs by CLSI based broth microdilution method.
For assay [3], the system named is Staphylococcus saprophyticus. As to the kind of experiment: Antimicrobial activity against Staphylococcus saprophyticus ATCC 15305 assessed as reduction in microbial growth measured after 20 hrs by CLSI based broth microdilution method.
The test system of assay [4] is Streptococcus pneumoniae. As to the kind of experiment: Antimicrobial activity against Streptococcus pneumoniae ATCC 49619 assessed as reduction in microbial growth measured after 20 hrs by CLSI based broth microdilution method.
Assay [5] has as its system Staphylococcus aureus. As to the kind of experiment: Antimicrobial activity against Staphylococcus aureus ATCC 29213 assessed as reduction in microbial growth measured after 20 hrs by CLSI based broth microdilution method. In a few lines:
(§1)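 Broth microdilution per CLSI in cation-adjusted Mueller-Hinton broth. Two-fold serial dilutions from 256 to 0.25 μg/mL, inoculum about 5 × 10⁵ CFU/mL. Read after 20 h at 37 °C. MIC is the lowest concentration with no visible growth. Run in duplicate.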

Assay [6] relates to Escherichia coli. Description: Antimicrobial activity against Escherichia coli ATCC 25922 assessed as reduction in microbial growth measured after 20 hrs by CLSI based broth microdilution method. In a few lines: as §1
Assay [7] concerns Enterobacter cloacae. Description: Antimicrobial activity against Enterobacter cloacae ATCC 13047 assessed as reduction in microbial growth measured after 20 hrs by CLSI based broth microdilution method. In a few lines: as §1
Assay [8] has as its system Acinetobacter baumannii. Description: Antimicrobial activity against Acinetobacter baumannii ATCC 19606 assessed as reduction in microbial growth measured after 20 hrs by CLSI based broth microdilution method. In a few lines:
as §1

For assay [9], the system named is Pseudomonas aeruginosa. Description: Antimicrobial activity against Pseudomonas aeruginosa ATCC 27853 assessed as reduction in microbial growth measured after 20 hrs by CLSI based broth microdilution method. In a few lines:
as §1

The test system of assay [10] is Klebsiella pneumoniae. As to the kind of experiment: Antimicrobial activity against Klebsiella pneumoniae ATCC 700603 assessed as reduction in microbial growth measured after 20 hrs by CLSI based broth microdilution method. In a few lines: as §1
Assay [11] relates to Staphylococcus aureus. As to the kind of experiment: Antimicrobial activity against Staphylococcus aureus ATCC 25923 assessed as reduction in microbial growth measured after 20 hrs by CLSI based broth microdilution method. In a few lines: as §1
In assay [12] the test system is Enterococcus faecalis. Description: Antimicrobial activity against Enterococcus faecalis ATCC 19433 assessed as reduction in microbial growth measured after 20 hrs by CLSI based broth microdilution method. In a few lines:
as §1

The term MIC denotes the lowest concentration that inhibits growth of the organism. Regarding `CN[C@H](CC(C)C)C(=O)N[C@H]1C(=O)N[C@@H](CC(N)=O)C(=O)N[C@H]2C(=O)N[C@H]3C(=O)N[C@H](C(=O)N[C@H](C(=O)O)c4cc(O)cc(O)c4-c4cc3ccc4O)[C@H](O)c3ccc(c(Cl)c3)Oc3cc2cc(c3O[C@@H]2O[C@H](CO)[C@@H](O)[C@H](O)[C@H]2O[C@H]2C[C@](C)(N)[C@H](O)[C@H](C)O2)Oc2ccc(cc2Cl)[C@H]1O` [VANCOMYCIN], the MIC in assay [1] turned out to be 1 µg/mL; in assay [2], 0.5 µg/mL; in assay [3], 2 µg/mL; in assay [4] it was 1 µg/mL.

Take `Cc1onc(-c2ccccc2)c1C(=O)N[C@@H]1C(=O)N2[C@@H]1SC(C)(C)[C@@H]2C(=O)O` [OXACILLIN]: the minimal inhibitory concentration (MIC) is 1 µg/mL in [1], at most 0.062 µg/mL in assay [2], 2 µg/mL in [3] and 2 µg/mL in assay [4].

In the case of `OC(CNCCNc1nccc(C(F)(F)F)n1)COc1ccc(F)cc1` (stereo not drawn), the MIC in assay [5] was 256 µg/mL; in assay [6] it was above 256 µg/mL; in [7], above 256 µg/mL; in assay [8], above 256 µg/mL; in [9], above 256 µg/mL; in assay [10], above 256 µg/mL. The minimum inhibitory concentration (MIC) in assay [11] was above 256 µg/mL; in assay [12] it was above 256 µg/mL; in [4] it was 128 µg/mL.

Consider `COC(=O)c1ccc(OCC(O)CNCCNc2nccc(C(F)(F)F)n2)cc1` (stereo not drawn), for which the MIC in [5], in assay [6], in assay [7], in assay [8], in assay [9] and in [10] was above 256 µg/mL throughout. Moreover, the figures for the MIC in [11], in assay [12] and in assay [4] were above 256 µg/mL, above 256 µg/mL and 256 µg/mL, respectively.

In the case of `O=[N+]([O-])c1ccc(OCC(O)CNCCNc2ncc(C(F)(F)F)cn2)cc1` (stereo not drawn), the MIC in assay [5] was 256 µg/mL; in assay [6], above 256 µg/mL; in assay [7], above 256 µg/mL; in [8] it was above 256 µg/mL; in assay [9], above 256 µg/mL; in assay [10] it was above 256 µg/mL. The MIC in assay [11] was 256 µg/mL; in assay [12] it was above 256 µg/mL; in [4] it was 128 µg/mL.

As to `CNC(C)[C@@H]1CC[C@@H](N)[C@@H](O[C@H]2[C@H](O)[C@@H](O[C@H]3OC[C@](C)(O)[C@H](NC)[C@H]3O)[C@H](N)C[C@@H]2N)O1.CN[C@@H]1[C@@H](O)[C@@H](O[C@@H]2[C@@H](O)[C@H](O[C@H]3O[C@H](C(C)N)CC[C@H]3N)[C@@H](N)C[C@H]2N)OC[C@]1(C)O.CN[C@@H]1[C@@H](O)[C@@H](O[C@@H]2[C@@H](O)[C@H](O[C@H]3O[C@H](CN)CC[C@H]3N)[C@@H](N)C[C@H]2N)OC[C@]1(C)O` (stereo partly drawn), the MIC in assay [1] was 64 µg/mL; in [2], 32 µg/mL; in assay [3], at most 0.062 µg/mL; in assay [4], 32 µg/mL.

Take `OC(CNCCNc1nccc(C(F)(F)F)n1)COc1ccc(F)c(F)c1` (stereo not drawn): the MIC in [5] is 256 µg/mL; in [6], 128 µg/mL; in assay [7], 256 µg/mL; in assay [8], 256 µg/mL; in [9] it was above 256 µg/mL; in assay [10] it was above 256 µg/mL. For the same molecule, the MIC worked out at 256 µg/mL in [11], 256 µg/mL in [12] and 64 µg/mL in assay [4].

For the molecule `OC(CNCCNc1ccc(C(F)(F)F)cn1)COCc1ccc(C(F)(F)F)cc1` (stereo not drawn), the MIC in assay [5] was 32 µg/mL; in assay [6], 128 µg/mL; in assay [7], 128 µg/mL; in [8] it was 64 µg/mL; in assay [9], above 256 µg/mL; in assay [10] it was above 256 µg/mL. In addition, the MIC came out at 32 µg/mL in assay [11], 32 µg/mL in [12] and 16 µg/mL in [4].

Turning to `OC(CNCCNc1ccc(-c2ccccc2)cc1)COc1ccc(C(F)(F)F)cc1` (stereo not drawn), the MIC in [5], in assay [6], in [7], in assay [8], in [9] and in assay [10] was above 256 µg/mL throughout. For the same molecule, the minimum inhibitory concentration (MIC) in assay [11], in [12] and in assay [4] was above 256 µg/mL throughout.

Turning to `O=[N+]([O-])c1ccc(OCC(O)CNCCNc2ncccc2C(F)(F)F)cc1` (stereo not drawn), the minimum inhibitory concentration (MIC) in assay [5] is 128 µg/mL; in assay [6], above 256 µg/mL; in [7], above 256 µg/mL; in assay [8], above 256 µg/mL; in [9], above 256 µg/mL; in [10], above 256 µg/mL. Further, the MIC in assay [11] was found to be 128 µg/mL; in [12] it was 256 µg/mL; in [4], 64 µg/mL.

`OC(CNCCNc1ccc(C(F)(F)F)cn1)COCc1ccccc1` (stereo not drawn): the MIC in assay [5] is 128 µg/mL; in assay [6], 256 µg/mL; in assay [7], 256 µg/mL; in [8], 256 µg/mL; in assay [9], above 256 µg/mL; in assay [10] it was above 256 µg/mL. The minimal inhibitory concentration (MIC) came out at 256 µg/mL in assay [11], 256 µg/mL in assay [12] and 128 µg/mL in assay [4].

Turning to `OC(CNCCNc1ccc(C(F)(F)F)cc1)COc1ccc(C(F)(F)F)cc1` (stereo not drawn), the MIC is 32 µg/mL in assay [5]; 128 µg/mL in assay [6]; 256 µg/mL in [7]; 256 µg/mL in [8]; above 256 µg/mL in [9]; above 256 µg/mL in assay [10]. The MIC came to 64 µg/mL in assay [11], 32 µg/mL in assay [12] and 8 µg/mL in [4].

Take `OC(CNCCNc1ccccc1C(F)(F)F)COCc1cccc(C(F)(F)F)c1.OC(CNCCNc1ccccc1C(F)(F)F)COCc1cccc(C(F)(F)F)c1` (stereo not drawn): the MIC is 128 µg/mL in assay [5]; above 256 µg/mL in [6]; above 256 µg/mL in assay [7]; above 256 µg/mL in assay [8]; above 256 µg/mL in assay [9]; above 256 µg/mL in [10]. Further, the minimum inhibitory concentration (MIC) in assay [11] was above 256 µg/mL; in assay [12], above 256 µg/mL; in assay [4], 128 µg/mL.

On to `O=[N+]([O-])c1ccc(OCC(O)CNCCNc2ccccc2C(F)(F)F)cc1` (stereo not drawn), for which the minimal inhibitory concentration (MIC) was 64 µg/mL in assay [5]; 128 µg/mL in assay [6]; 128 µg/mL in [7]; 128 µg/mL in assay [8]; above 256 µg/mL in [9]; above 256 µg/mL in assay [10]. Besides, the minimal inhibitory concentration (MIC) in assay [11] is 64 µg/mL; in assay [12] it was 128 µg/mL; in [4], 64 µg/mL.

In the case of `OC(CNCCNc1ccc(C(F)(F)F)cn1)CSCc1ccc(C(F)(F)F)cc1` (stereo not drawn), the minimal inhibitory concentration (MIC) in assay [5] was 8 µg/mL; in assay [6], 32 µg/mL; in assay [7], 64 µg/mL; in assay [8], 32 µg/mL; in assay [9], above 256 µg/mL; in assay [10] it was above 256 µg/mL. The minimum inhibitory concentration (MIC) in [11] came out at 16 µg/mL; in assay [12], 32 µg/mL; in assay [4], 16 µg/mL.

As to `OC(CNCCNc1ccc(C(F)(F)F)cn1)COCc1ccccc1C(F)(F)F` (stereo not drawn), the MIC in assay [5] is 64 µg/mL; in assay [6], 128 µg/mL; in assay [7], 128 µg/mL; in assay [8] it was 128 µg/mL; in assay [9] it was above 256 µg/mL; in assay [10], above 256 µg/mL. Moreover, the figures for the MIC in [11], in assay [12] and in [4] were 64 µg/mL, 128 µg/mL and 64 µg/mL, respectively.

For `OC(CNCCSc1ccccc1C(F)(F)F)COc1ccc(C(F)(F)F)cc1` (stereo not drawn), the MIC is 8 µg/mL in assay [5]; 16 µg/mL in assay [6]; 128 µg/mL in assay [7]; 32 µg/mL in assay [8]; above 256 µg/mL in assay [9]; above 256 µg/mL in assay [10]. The MIC in assay [11] was 16 µg/mL; in assay [12], 8 µg/mL; in assay [4], 4 µg/mL.

For the origin of these results see ChEMBL document CHEMBL6071151, “Discovery of Inhibitors Targeting Protein-Protein Interaction between Bacterial RNA Polymerase and NusG as Novel Antimicrobials” (J Med Chem, 2024).
